In ChEMBL document CHEMBL1148900, “Isolation and characterization of five new tetrasaccharide glycosides from the roots of Ipomoea stans and their cytotoxic activity” (2004):
≈ marks a conversion by molar mass, not a printed value. Calls of active or inactive are those of the source. The calls are words filed in the database; no cut-off is given here.

Legend:
Assay type in all cases: functional
HCT-15 = assay: Cytotoxicity against human HCT15 cells after 72 hrs; conditions: for EC50: HCT-15, 72 h, read-out: ED50 (the source's name)
Summary of the method: (§1)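 Cells kept in RPMI with 10% FBS at 37 °C, 5% CO₂, 100% humidity. Log-phase cells were exposed in triplicate to 0.5–100 μg/mL of compound for 72 h at 37 °C. Cell concentration was measured by protein analysis. ED₅₀ (dose inhibiting 50% of control growth) was read from a semilog plot of concentration (μg/mL) against percent viable cells.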

OVCAR-5 = assay: Cytotoxicity against human OVCAR5 cells after 72 hrs; conditions: OVCAR-5, 72 h, read-out: ED50 (the source's name); summary of the method: as §1
UISO-SQC1 = assay: (§2) Cytotoxicity against human UISO-SQC1 cells after 72 hrs; summary of the method: as §1
[1] = as §2; conditions: UISO-SQC1, 72 h, read-out: ED50 (the source's name); summary of the method: as §1

Structure (SMILES)	EC50 (HCT-15) [µg/mL]	EC50 (OVCAR-5) [µg/mL]	Activity (HCT-15)	Activity (UISO-SQC1)	EC50 [1] [µg/mL]
CCCCC[C@H]1CCCCCCCCCC(=O)O[C@@H]2[C@@H](O[C@@H]3O[C@H](C)[C@@H](OC(=O)C(C)C(C)O)[C@H](O)[C@H]3O)[C@H](C)O[C@@H](O[C@H]3[C@H](O[C@H]4[C@H](O1)O[C@H](C)[C@@H](O)[C@@H]4O)O[C@H](COC(=O)C(C)C(C)O)[C@@H](O)[C@@H]3O)[C@@H]2OC(=O)C(C)CC (some centres not stated) [STANSIN 3]	> 24	> 25			
CCCCC[C@H]1CCCCCCCCCC(=O)O[C@@H]2[C@@H](O[C@@H]3O[C@H](C)[C@@H](OC(=O)C(C)C)[C@H](O)[C@H]3O)[C@H](C)O[C@@H](O[C@H]3[C@H](O[C@H]4[C@H](O1)O[C@H](C)[C@@H](O)[C@@H]4O)O[C@H](CO)[C@@H](O)[C@@H]3O)[C@@H]2OC(=O)C(C)CC (some centres not stated) [STANSIN 4]		5.5 (≈ 5.45 µM)	inactive	inactive	
CCCCC[C@H]1CCCCCCCCCC(=O)O[C@@H]2[C@@H](O[C@@H]3O[C@H](C)[C@@H](OC(=O)C(C)C(C)O)[C@H](O)[C@H]3O)[C@H](C)O[C@@H](O[C@H]3[C@H](O[C@H]4[C@H](O1)O[C@H](C)[C@@H](O)[C@@H]4O)O[C@H](COC(=O)C(C)C(C)O)[C@@H](O)[C@@H]3O)[C@@H]2OC(=O)C(C)C (some centres not stated) [STANSIN 1]	> 24	> 25			
CCCCC[C@H]1CCCCCCCCCC(=O)O[C@@H]2[C@@H](O[C@@H]3O[C@H](C)[C@@H](OC(=O)C(C)CC)[C@H](O)[C@H]3O)[C@H](C)O[C@@H](O[C@H]3[C@H](O[C@H]4[C@H](O1)O[C@H](C)[C@@H](O)[C@@H]4O)O[C@H](CO)[C@@H](O)[C@@H]3O)[C@@H]2OC(=O)C(C)CC (some centres not stated) [STANSIN 5]	24 (≈ 23.5 µM)	1.5 (≈ 1.47 µM)			4 (≈ 3.91 µM)
CCCCC[C@H]1CCCCCCCCCC(=O)O[C@@H]2[C@@H](O[C@@H]3O[C@H](C)[C@@H](OC(=O)C(C)C(C)O)[C@H](O)[C@H]3O)[C@H](C)O[C@@H](O[C@H]3[C@H](O[C@H]4[C@H](O1)O[C@H](C)[C@@H](O)[C@@H]4O)O[C@H](COC(=O)C(C)C(C)O)[C@@H](O)[C@@H]3O)[C@@H]2OC(=O)CC(C)C (some centres not stated) [STANSIN 2]	> 24	> 25			
